# Rev-erbA mod = modulators of Rev-erb alpha DNA binding, primary screen, biochemical, FITC-DNA, fluorescence polarization, uHTS; Rev-erbα–FITC-DNA binding, 90 min; actives 0.79% (n = 370,000); Nuclear receptor subfamily 1 group D member 1 (Homo sapiens), P20393; AID 1259318, 2017; activity, % at 10 µM;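 active = activity above about 14%, limit read from the data; passing the limit was not always enough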;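 note: 0% = DMSO wells with 35 nM protein and 100% = DMSO wells with 750 nM protein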
# NR2E3 ag-1 = inhibitors of NR2E3-RetCOR corepressor binding, primary screen, NR2E3 agonist project, biochemical, TR-FRET, GST-NR2E3, biotin-RetCOR; Photoreceptor-specific nuclear receptor (Homo sapiens), Q9Y5X4; 1536-well; inhibition of corepressor binding, % at 4.78 µM; actives 0.12% (n = 320,000);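 active = percent inhibition above the cutoff of mean plus 3 SD of all tested compounds, set per screening campaign, cut at about 20% in these data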;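 note: 0% = DMSO wells and 100% = biotin wells as full block of FRET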
# Target sequence (Q9Y5X4 whole entry, looked up): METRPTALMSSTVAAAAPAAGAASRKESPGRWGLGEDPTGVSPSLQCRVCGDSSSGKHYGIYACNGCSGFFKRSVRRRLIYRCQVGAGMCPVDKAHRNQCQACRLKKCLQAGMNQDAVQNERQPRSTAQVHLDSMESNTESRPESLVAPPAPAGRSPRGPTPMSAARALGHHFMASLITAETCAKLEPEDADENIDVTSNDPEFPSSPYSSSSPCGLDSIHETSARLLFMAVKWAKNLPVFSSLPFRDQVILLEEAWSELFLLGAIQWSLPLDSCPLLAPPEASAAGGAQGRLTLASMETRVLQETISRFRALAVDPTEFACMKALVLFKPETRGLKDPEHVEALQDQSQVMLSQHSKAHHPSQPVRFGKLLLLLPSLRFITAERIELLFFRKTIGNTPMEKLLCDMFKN
#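 System: GST-tagged NR2E3 plus biotinylated RetCOR corepressor; Amount: 1.35 nM GST-tagged NR2E3 final; Dosing: single nominal compound dose of 4.8 µM; Schedule: 5 h incubation at 4 °C; Technique: TR-FRET with europium anti-GST and streptavidin-D2, 340 nm excitation; Controls: biotin wells as high control, 0.6% DMSO wells as low control.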
# PG9 binder = binders of HIV-1 gp120 antibody PG9, primary screen, biochemical, TR-FRET. inhibition, % at 6.7 µM. AID 624416, 2012. TR-FRET gp120-PG9 antibody binding. actives 0.43% (n = 360,000). HIV-1 gp120 / PG9 antibody interaction; in the data active = inhibition above about 8.5%
# NR2E3 ag-2 = NR2E3 agonists in two-hybrid cells, primary screen, cell-based, luminescence, CHO-S, Gal4-NCOR/VP16-NR2E3. actives 0.35% (n = 360,000). Photoreceptor-specific nuclear receptor (Homo sapiens), Q9Y5X4. inhibition of corepressor binding, % at 3.98 µM. luciferase. AID 602229, 2012;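 active = inhibition above the mean of all tested compounds plus 3 SD, cut at about 70% in these data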;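 note: 0% = DMSO with NR2E3 transfected cells and 100% = cells lacking NR2E3 construct; higher means lower luciferase signal from less NR2E3 corepressor binding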
# NR2E3 ag confirm-1 = NR2E3 agonists, confirmation, biochemical, TR-FRET; actives 39% (n = 360); cell-free NR2E3 corepressor release, 5 h; activation (reported as inhibition), % at 3.98 µM; shares compounds with NR2E3 ag-1; AID 2379, 2010; in the data active = activation above about 20%
# PPARg-NCOR2 ag = agonists of PPARg-NCOR2 corepressor interaction, counter-screen for NR2E3 agonist project, biochemical, TR-FRET; shares compounds with NR2E3 ag-1; TR-FRET PPARg-NCOR2 coregulator interaction; inhibition, % at 3.98 µM; actives 45% (n = 360); in the data active = inhibition above about 20%;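 note: 0% = DMSO vehicle and 100% = wells without protein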
# NR2E3 ag confirm-2 = NR2E3 agonist confirmation in cells, cell-based, luminescence, CHO-S two-hybrid | shares compounds with NR2E3 ag-2 | actives 51% (n = 2,300) | CHO-S mammalian two-hybrid NR2E3-NCOR, luciferase luminescence | inhibition, % at 3.98 µM;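 active = average inhibition above a cutoff equal to the mean inhibition of all tested compounds plus one SD, cut at about 70% in these data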;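 note: 0% = DMSO in NR2E3 cells and 100% = DMSO in cells lacking NR2E3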
# VP16 counter = GAL4-VP16 reporter modulators, confirmation, counter-screen for NR2E3 agonist project, cell-based, luminescence, CHO-S, high throughput. shares compounds with NR2E3 ag-2. CHO-S GAL4-VP16 luciferase reporter. inhibition, % at 3.98 µM. actives 29% (n = 2,300). AID 624379, 2012;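 active = mean inhibition above a cutoff equal to the average over all tested compounds plus one standard deviation, cut at about 70% in these data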;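 note: luciferase from a UAS reporter driven by GAL4-VP16 transactivation; 0% = DMSO with VP16-transfected cells and 100% = DMSO with cells lacking VP16; higher means less reporter light so more repression of VP16 activity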
# PG9 binder conf = binders of anti-gp120 antibody PG9, confirmation, biochemical, TR-FRET. shares compounds with PG9 binder. TR-FRET PG9 antibody binding. inhibition, % at 6.7 µM. actives 90% (n = 1,500). AID 651571, 2012; in the data active = inhibition above about 9%
# PGV04 Ab binding = binders of control antibody PGV04, counter-screen for PG9 antibody binder project, biochemical, TR-FRET, distinct HIV envelope site; shares compounds with PG9 binder; TR-FRET PGV04 antibody-gp120 binding; inhibition, % at 6.7 µM; actives 95% (n = 1,500); AID 651604, 2012; in the data active = inhibition above about 9.5%
# PG9 binder DR = small-molecule binders of antibody PG9, dose response, biochemical, TR-FRET, HIV-1 gp120 antibody; shares compounds with PG9 binder; TR-FRET PG9 antibody-gp120 binding inhibition; IC50, µM; 95 tested, under 10 active; in the data active = IC50 below about 10 µM
# PGV04 DR counter = binders of control antibody PGV04, dose response, counter-screen for PG9 antibody binder project, biochemical, TR-FRET, distinct HIV envelope site. shares compounds with PG9 binder. TR-FRET binding to control antibody PGV04. IC50, µM. actives 20% (n = 95). AID 651937, 2012
# PG126 DR counter = binders of control antibody PG126, dose response, counter-screen for PG9 antibody binder project, biochemical, TR-FRET, distinct HIV envelope site; TR-FRET binding to antibody PG126, counterscreen; AID 651939, 2012; IC50, µM; shares compounds with PG9 binder; actives 20% (n = 95)
# NR1D1 mod conf = modulators of Rev-erb alpha DNA binding, confirmation, biochemical, FITC-DNA, fluorescence polarization, single point | shares compounds with Rev-erbA mod | 90 min | activation, % at 25 µM | actives 61% (n = 3,000) | AID 1259319, 2017;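 active = activation at or above a set limit, or at least 3 SD above the negative control mean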;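 note: 0% = 35 nM protein with DMSO and 100% = 750 nM protein high control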
# RORg counter = modulation of RORgamma DNA binding, dose response, counter-screen for Rev-erb alpha modulator project, biochemical, fluorescence polarization, FITC-DNA. purified RORgamma protein-FITC-DNA binding. shares compounds with Rev-erbA mod. IC50, µM. actives 8% (n = 910);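 active = Compounds whose fitted half-maximal concentration for disrupting protein-DNA binding is below 10 micromolar; the record names Rev-erb in its text, so the target is in doubt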
# The depositor's hits bear a star; i = inactive; / = no result given. Shown are actives, neighbours in structure and some others; about 1.5% of the full set was active somewhere. Cut-off read from the data, not from the text of the source, unless noted: active = IC50 below about 9 µM; inactive = the rest.
SMILES,Rev-erbA mod,NR2E3 ag-1,PG9 binder,NR2E3 ag-2,NR2E3 ag confirm-2,VP16 counter,others
CN(CC(=O)Nc1cccc(F)c1)C(=O)c1ccc(-c2cccc(C(F)(F)F)c2)o1,-1,-1,-2,-13,/,/,
Cc1cccc(NC(=O)CSc2ncnc3c2oc2ccccc23)c1,601*,60*,66*,5,/,/,NR2E3 ag confirm-1=66*;PPARg-NCOR2 ag=72*;PG9 binder conf=-39;PGV04 Ab binding=47*;NR1D1 mod conf=631*;RORg counter=1*
CCc1ccc2c(c1)NC(=O)C2(C)Cc1ccccc1C#N (stereo not given),2,/,1,10,/,/,
Cn1c(=O)c2cc(S(=O)(=O)N3CCN(c4ccccc4Cl)CC3)ccc2n(C)c1=O,-2,/,/,/,/,/,
CCN(C(=O)c1ccccc1)c1ccc([N+](=O)[O-])cc1,0,-4,-2,-2,/,/,
O=c1c2ccccc2oc2cc(C#CC3(O)CCCCC3)ccc12,-4,2,0,70,59,16,
Cc1ccc(/C=C2/CNC/C(=C/c3ccc(C)cc3)C2=O)cc1,4,/,0,65,15,-10,
O=S(=O)(c1ccc(Cl)s1)N1CCC(c2cn3ccccc3n2)CC1,0,/,/,/,/,/,
O=C(NC1(C(F)(F)F)N=C2SCCN2C1=O)c1ccccc1F (stereo not given),0,-3,0,3,/,/,
C=CCNc1nc(-c2c(C)nc3sccn23)cs1,-1,-3,-5,-10,/,/,
Cc1nn(Cc2ccc(Cl)cc2)c(C)c1NC(=O)c1cc(-c2ccc3c(c2)OCO3)on1,-2,-1,-2,58,74*,51,
CCCC1CCC2(CC1)CCC2OC(=O)Nc1cccc(C(F)(F)F)c1 (stereo not given),3,/,/,/,/,/,
Cc1cc(N2C(=O)C(O)=C(C(=O)c3cc4ccccc4o3)C2c2cccc(Cl)c2)no1 (stereo not given),-2,22*,27*,21,/,/,NR2E3 ag confirm-1=39*;PPARg-NCOR2 ag=45*;PG9 binder conf=40*;PGV04 Ab binding=56*
Cc1ccc(NC(=S)Nc2nc(CC(=O)Nc3ccccc3)cs2)cc1,101*,20*,16*,-13,/,/,NR2E3 ag confirm-1=13;PPARg-NCOR2 ag=13;PG9 binder conf=11*;PGV04 Ab binding=9.7*;PG9 binder DR=>67;PGV04 DR counter=i;PG126 DR counter=i;NR1D1 mod conf=91*;RORg counter=>40
Oc1[nH]c2ccc(Br)cc2c1N=NC(=S)N1CCOCC1,19*,1,-1,98*,90*,44,NR1D1 mod conf=24*
CCOC(=O)/C(C#N)=C/Nc1cc(F)ccc1C,0,4,2,-2,/,/,
COc1cccc(NC(=S)Nc2cc(C)cc(C)n2)c1,31*,31*,-1,-90,/,/,NR2E3 ag confirm-1=30*;PPARg-NCOR2 ag=39*;NR1D1 mod conf=8
COc1cc(N(C)C)ccc1C=c1c2ccccc2n2c1cc(-c1ccccc1)[n+]2C,-12,/,-17,87*,91*,65,
Cc1c(C#N)c2ncn(Cc3ccccn3)c(=O)c2n1-c1ccccc1,1,-1,0,11,/,/,
Cc1cc(C)n(CC(=O)Nc2ccc3c(c2)OCO3)c(=O)c1C#N,-4,-3,1,5,/,/,
CC1(c2nnnn2-c2ccc3c(c2)OCCO3)CCC(=O)N1Cc1cccnc1 (stereo not given),-5,/,0,23,/,/,
O=C(CCC1CCN(Cc2ccc(Cl)cc2)CC1)NC1CC1,-5,0,-1,-1,/,/,
COc1ccc(NC(=O)c2sc3ncn(CC(=O)N4CCCCC4)c(=O)c3c2C)cc1OC,-3,0,0,5,/,/,
CC(C)CCCC(C)[C@H]1CCC2C3CC=C4C[C@@H](O)CC[C@]4(C)C3CC[C@@]21C (stereo not given in full),2,/,/,/,/,/,
CN(c1ccc(Cl)cc1)c1cc(=O)n(C)c2ccccc12,22*,21*,1,-20,/,/,NR2E3 ag confirm-1=3;PPARg-NCOR2 ag=5;NR1D1 mod conf=18*
NS(=O)(=O)c1ccc(CCNC(=O)CCCCCn2c(=S)[nH]c3ccc(Br)cc3c2=O)cc1,41*,6,30*,10,/,/,PG9 binder conf=28*;PGV04 Ab binding=26*;PG9 binder DR=i;PGV04 DR counter=i;PG126 DR counter=i;NR1D1 mod conf=16
Cc1ccc(-c2nc3ccc(Br)cn3c2Cc2cccc(F)c2)cc1,2,/,2,-87,/,/,
CCOC(=O)c1sc(NC(=O)c2ccco2)nc1-c1ccccc1,46*,20*,10*,6,/,/,NR2E3 ag confirm-1=9;PPARg-NCOR2 ag=25*;PG9 binder conf=30*;PGV04 Ab binding=57*;NR1D1 mod conf=25*
O=C(COC(=O)C1c2ccccc2Oc2ccccc21)NC1CCS(=O)(=O)C1 (stereo not given),-3,1,1,-35,/,/,
